{"data": "Results pooled from the literature", "target": "Serine/threonine-protein kinase NIM1 (NIM1K, Homo sapiens, UniProt Q8IY84)", "note": "Lines come from different studies, so protocols differ."}
{"SMILES": "N[C@@H]1CCN(c2nccc(-c3cnn4ncccc34)n2)C1", "assay": "binding", "setting": "1 µM", "remaining binding [%]": 79}
{"SMILES": "c1cncc(-c2cccc(Nc3nccc(NC4CCCCC4)n3)c2)c1", "assay": "binding, competition with immobilised ligand", "setting": "10 µM", "remaining binding [%]": 88}
{"SMILES": "CN(c1nccc(-c2cnn3ncccc23)n1)C1CC1", "assay": "binding", "setting": "1 µM", "remaining binding [%]": 100}
{"SMILES": "O=C(c1ccc(Nc2ncc(Cl)c(-c3ccc(Cl)s3)n2)cc1)N1CCC(N2CCCC2)CC1", "assay": "binding, competition with immobilised ligand", "setting": "1 µM", "remaining binding [%]": 6.3}
{"SMILES": "CC1=C(C#N)[C@@H](c2ccc3[nH]nc(C)c3c2)C(C#N)=C(c2ccc(Cl)cc2)N1", "assay": "cell-free assay, competition with immobilised ligand", "setting": "1 µM", "remaining binding [%]": 100}
{"SMILES": "O=C(Nc1c[nH]nc1C(=O)NC1CCNCC1)c1cc(F)cc(F)c1", "assay": "binding, competition with immobilised ligand", "setting": "1 µM", "remaining binding [%]": 100}
{"SMILES": "O=C(NCCCN1CCOCC1)c1ccc(Nc2ncc(Cl)c(-c3ccc(Cl)s3)n2)cc1", "assay": "binding, competition with immobilised ligand", "setting": "1 µM", "remaining binding [%]": 20}
{"SMILES": "C[C@@H]1CCN(c2nccc(-c3cnn4ncccc34)n2)C1", "assay": "binding", "setting": "1 µM", "remaining binding [%]": 87}
{"SMILES": "Cc1cnc(Nc2ccc(C(=O)N3CCC(N4CCCC4)CC3)cc2)nc1-c1cc2ccccc2s1", "assay": "binding, competition with immobilised ligand", "setting": "1 µM", "remaining binding [%]": 22}
{"SMILES": "C=CC(=O)N1CCC(C(=O)NCC(=O)N2CCN(c3nc(-c4cnc(N)nc4C(F)F)nc(N4CCOCC4)n3)CC2)CC1", "assay": "binding, competition with immobilised ligand", "setting": "1 µM", "remaining binding [%]": 100}
{"SMILES": "O=C(Nc1cccnn1)N1CCC(=Cc2cccc(Oc3ccc(C(F)(F)F)cn3)c2)CC1", "assay": "cell-free assay, competition with immobilised ligand", "setting": "1 µM", "remaining binding [%]": 100}
{"SMILES": "CNC(=O)[C@@H]1CC[C@@H](n2c(-c3ccc4cnccc4c3)nc3ccc(C(=O)NCc4cccc(C(N)=O)c4)cc32)C1", "assay": "binding, competition with immobilised ligand", "setting": "1 µM", "remaining binding [%]": 100}
{"SMILES": "Cc1cc(-n2nc(Cc3cc(F)cc(C(F)(F)F)c3)nc2C)ccc1C(N)=O", "assay": "cell-free assay, competition with immobilised ligand", "setting": "1 µM", "remaining binding [%]": 100}
{"SMILES": "CN(C)c1ncc(F)c(-c2cnn3ncccc23)n1", "assay": "binding", "setting": "1 µM", "remaining binding [%]": 69}
{"SMILES": "C[C@@H](c1ccc(-n2cnc3c(N)ncnc32)cc1)N1CCc2nn(C)c(Cc3ccccc3)c2C1=O", "assay": "binding, competition with immobilised ligand", "setting": "0.1 µM", "remaining binding [%]": 67}
{"SMILES": "CN(C)c1nccc(-c2cnn3ncccc23)n1", "assay": "binding", "setting": "1 µM", "remaining binding [%]": 52}
{"SMILES": "CS(=O)(=O)NCC[C@H](NC(=O)c1cncc2c1cnn2-c1ccc(F)cc1)c1ccnc(S(C)(=O)=O)c1", "assay": "cell-free assay, competition with immobilised ligand", "setting": "1 µM", "remaining binding [%]": 100}
{"SMILES": "FC(F)(F)Oc1cccc(-c2cnc3ccc(-c4ccncc4)nn23)c1", "assay": "cell-free assay, competition with immobilised ligand", "setting": "5 µM", "remaining binding [%]": 87}
{"SMILES": "F[C@@H]1CCN(c2nccc(-c3cnn4ncccc34)n2)C1", "assay": "binding", "setting": "1 µM", "remaining binding [%]": 100}
{"SMILES": "CC(=O)C1=C(C)N(c2cccc(C(F)(F)F)c2)C(=O)N[C@@H]1c1ccc(C#N)nc1", "assay": "cell-free assay, competition with immobilised ligand", "setting": "1 µM", "remaining binding [%]": 83.5}
{"SMILES": "CC1CCCN1c1nccc(-c2cnn3ncccc23)n1 (stereo not shown)", "assay": "binding", "setting": "1 µM", "remaining binding [%]": 95}
{"SMILES": "CCC(=O)N[C@H]1CC[C@@H](C(=O)N(C)c2ccc(-c3nc4ccccc4o3)cc2)C1", "assay": "cell-free assay, competition with immobilised ligand", "setting": "1 µM", "remaining binding [%]": 88}
